mABHD4 FP: inhibitors of mouse ABHD4. inhibition, % at 8.92 µM. purified mABHD4, FP-Rh probe fluorescence polarization. 370,000 tested, 0.54% active. AID 720543;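 active means inhibition exceeding the mean over every tested compound plus 3 SD, cut at about 30% in these data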
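Material: mouse ABHD4 enzyme, wild type; Benchmarks: S159A mutant high control, sample median low control; Buffer or medium: HEPES pH 7.0, NaCl, Pluronic buffer; Signal: fluorescence polarization; Read-out: percent inhibition of probe binding, normalized to plate controls; Timing: pre-incubation 45 min, probe exposure 60 min, at 25 °C; Dosing: 8.92 µM, single dose.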
SIAE primary: blocks human sialic acid acetylesterase; Q9HAT2; SIAE FP-Rh probe binding, fluorescence polarization; inhibition, % at 9.66 µM; 370,000 tested, 0.69% active;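 active means inhibition above a cutoff: mean of compounds within the control limits plus 3 SD of those, cut at about 17% in these data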
HTRA1 inhibitor: blocks human HTRA1 serine peptidase. recombinant HTRA1, FP-rhodamine activity-based probe, fluorescence polarization. inhibition, % at 5.96 µM. 340,000 tested, 0.5% active. AID 504803. Q92743; in the data active means inhibition above about 36%
Target sequence (Q92743 whole entry, looked up): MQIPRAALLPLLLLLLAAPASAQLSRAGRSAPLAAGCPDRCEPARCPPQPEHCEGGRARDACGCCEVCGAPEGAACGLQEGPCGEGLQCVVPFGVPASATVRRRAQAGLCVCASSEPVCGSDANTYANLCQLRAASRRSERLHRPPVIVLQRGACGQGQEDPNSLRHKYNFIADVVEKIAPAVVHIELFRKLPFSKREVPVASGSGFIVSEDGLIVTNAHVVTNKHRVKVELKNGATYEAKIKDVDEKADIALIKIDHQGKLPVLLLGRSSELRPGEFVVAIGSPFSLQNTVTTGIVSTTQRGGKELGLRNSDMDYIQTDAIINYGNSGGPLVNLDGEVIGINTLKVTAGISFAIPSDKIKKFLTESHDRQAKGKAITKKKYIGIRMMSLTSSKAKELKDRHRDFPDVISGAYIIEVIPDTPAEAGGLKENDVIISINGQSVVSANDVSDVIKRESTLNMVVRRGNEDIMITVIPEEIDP
TCR CD3 inh: human TCR-CD3 binding inhibition | TAMRA-labeled TCR probe fluorescence, biochemical | 360,000 tested, 0.37% active | inhibition, % at 9.4 µM; in the data active means inhibition above about 19%;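 further: recombinant mutant TCR 2C K166C tagged with TAMRA read by polarization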
PME-1 inh: PME-1 (human) inhibition. recombinant PME-1, FP-Rh probe fluorescence polarization. AID 2130. 320,000 tested, 0.53% active. inhibition, % at 5.9 µM;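 active means inhibition above the campaign mean of all compounds plus 3 SD, cut at about 26% in these data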;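 further: competitive labeling of PME-1 active site by serine hydrolase directed probe; inhibitors block probe labeling so polarization falls and inhibition rises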
Fam108B counter: blocks mouse Fam108B hydrolase in RBBP9 counter-screen | inhibition, % at 9.51 µM | 300,000 tested, 0.33% active | recombinant Fam108B, FP-Rh probe fluorescence polarization;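 active means inhibition above the screen mean inhibition plus 3 SD, computed separately per campaign, cut at about 18% in these data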;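 further: inhibitors lower polarization as less probe binds the enzyme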
SIAE confirm: human SIAE inhibition, confirmation. SIAE FP-Rh activity-based probe, fluorescence polarization. 2,300 tested, 13% active. inhibition, % at 9.66 µM. shares compounds with SIAE primary;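 active means mean inhibition of the replicates above the hit cutoff set in the primary screen, cut at about 17% in these data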;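 further: inhibitors lower polarization as more probe stays unbound to SIAE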
Of the large screens only hits and unclear results are named; the others gave an inactive call (follow-up assays come after a bar, where shown). This is a sample that favours compounds with a hit; in the whole collection about 1.8% have one here.

CC(=O)Nc1ccc(S(=O)(=O)Nc2cccc(-n3cnnn3)c2)cc1	none
CCn1nnnc1NCc1ccc(SC)cc1	SIAE primary 17 (no result: PME-1 inh, Fam108B counter) | SIAE confirm inactive
O=C(O)CNc1ccccc1C(=O)O	SIAE primary 38 | SIAE confirm inactive
CN(C)/C=N/C(=S)Nc1ccc(Cl)c(Cl)c1	none
COc1cc(/C=C/C(=O)c2ccc(NS(=O)(=O)c3ccc(C)cc3)cc2)cc(OC)c1O	SIAE primary 78 | SIAE confirm inactive
COCc1cc(C)nc(SCC(=O)Oc2ccccc2)c1C#N	none
O=S(N1CCc2ccccc21)C12CC3CC(CC(C3)C1)C2 (configuration not stated)	SIAE primary 23 | SIAE confirm inactive
COc1ccc(NS(=O)(=O)c2cccs2)cc1S(=O)(=O)N1CCCCC1	SIAE primary 19 | SIAE confirm inactive
COc1ccccc1CCn1cnc(-c2ccc(Br)cc2)c1CC(C)C	none (no result: HTRA1 inhibitor, PME-1 inh, Fam108B counter)
O=C(CSc1nnc(-c2ccco2)o1)NC1CCCCCC1	SIAE primary 18 | SIAE confirm inactive
CCOC(=O)C(NC(=O)CC)(N1CCc2ccccc2C1)C(F)(F)F (configuration not stated)	SIAE primary 20 | SIAE confirm inactive
CC#CC[N+](C)(C)CCCCCCCC	none
Nn1c(SCC(=O)Nc2ccc(S(=O)(=O)N3CCCC3)cc2)nnc1C(F)(F)F	SIAE primary 17 | SIAE confirm inactive
C/C(=C\C(=O)c1ccccc1)Nc1ccc(Br)c(Cl)c1	SIAE primary 18 | SIAE confirm inactive
O=C(NCCCN1CCOCC1)c1sc2cc(Cl)ccc2c1Cl	SIAE primary 21 | SIAE confirm inactive
CCN1CCN(S(=O)(=O)c2ccc(Cl)c(C(=O)N(C)CCOc3ccc(Cl)cc3)c2)CC1	SIAE primary 20 | SIAE confirm inactive
O=C(NCc1ccccc1)[C@H]1CCCN1C(=O)[C@H]1CCCN1C(=O)c1ccc(F)c(F)c1	SIAE primary 18 (no result: HTRA1 inhibitor, PME-1 inh, Fam108B counter) | SIAE confirm inactive
COC(=O)[C@]12C[C@H](CC(=O)NCC3CCCCC3)C(=O)N(Cc3cccc4ccccc34)C1=C[C@H](C1CCCC1)O[C@@H]2C	none (no result: HTRA1 inhibitor, TCR CD3 inh, PME-1 inh, Fam108B counter)
COc1cc(/C=N/Nc2nc3ccccc3s2)ccc1OC(=O)c1ccccc1F	SIAE primary 21 | SIAE confirm inactive
O=C1c2ccccc2C(Nc2ccc3c(c2)OCO3)N1Cc1ccco1 (configuration not stated)	SIAE primary 19 | SIAE confirm inactive
Cc1ccc(S(=O)(=O)N2CCN(C(=O)COC(=O)/C=C/c3cccc([N+](=O)[O-])c3)CC2)c(C)c1	none (no result: PME-1 inh, Fam108B counter)
CC(SC(C)C(=O)NN=Cc1ccc(F)cc1)C(=O)NN=Cc1ccc(F)cc1 (configuration not stated)	none (no result: PME-1 inh, Fam108B counter)
COc1cccc(-c2nc(NC3CCCC3)c3ccccc3n2)c1O	SIAE primary 29, PME-1 inh 27 | SIAE confirm inactive
CCCN(CC(=O)Nc1ccccc1OC)Cc1c(O)ccc2ccccc12	none
Cc1cc2nc(C)c(Cl)c(=O)n2[nH]1	SIAE primary 35 | SIAE confirm inactive
CCCCOCCCNC(=O)C[C@H]1C[C@@]2(C(=O)OC)C(=C[C@H](C(C)(C)C)O[C@@H]2C)N(Cc2ccc(Cl)cc2Cl)C1=O	none (no result: HTRA1 inhibitor, TCR CD3 inh, PME-1 inh, Fam108B counter)
C=CCOc1ccc(/C=N/NC(=O)c2cc3c(OC)cc(OC)cc3[nH]2)cc1	SIAE primary 27, PME-1 inh 41 | SIAE confirm inactive
Cc1nn(-c2ccccc2)c(Cl)c1C(=O)NCC(=O)O	SIAE primary 19 | SIAE confirm inactive
COc1cccc(NC(=O)Cn2c(CCC(=O)O)ccc2-c2cccs2)c1	none
CCOC(=O)c1[nH]c2ccc(Br)cc2c1NC(=O)CCN1CCN(C(=O)OCC)CC1	SIAE primary 18 | SIAE confirm inactive
CCOC(=O)C(NC(=O)CC)(Nc1ccccc1)C(F)(F)F (configuration not stated)	none
CCc1nc2sc3c(c2c(=O)o1)CCCC3	SIAE primary 20 | SIAE confirm inactive
C/C(N)=C(/C#N)C(=O)COC(=O)CNS(=O)(=O)c1ccc2ccccc2c1	none
Cn1ccc2c(-c3cccnc3)cc3c(c21)C1CCC3O1 (configuration not stated)	none (no result: HTRA1 inhibitor, PME-1 inh, Fam108B counter)
Clc1ccc(Nc2nc(C3CC3)cs2)cc1	SIAE primary 20 | SIAE confirm inactive
O=C(O)C[C@H]1c2cc(C(F)(F)F)ccc2S(=O)(=O)N1C1CCCCC1	none
CN(C)c1ccc(C2SCCN2C(=O)c2ccc([N+](=O)[O-])cc2)cc1 (configuration not stated)	SIAE primary 19 | SIAE confirm inactive
O=C(N[C@H](C(=O)N1CCC[C@H]1C(=O)NCc1ccccc1)c1ccccc1)C1CCCC1	none (no result: HTRA1 inhibitor, PME-1 inh, Fam108B counter)
O=C(COc1ccc(F)cc1Br)Nc1ccccc1N1CCOCC1	none (no result: PME-1 inh, Fam108B counter)
O=C(Nc1c(-c2ccccc2)nc2ncccn12)C1CC1	none (no result: HTRA1 inhibitor, TCR CD3 inh, PME-1 inh, Fam108B counter)
CC(=O)Nc1cc(-c2ccccc2N(C)C)cn2c(-c3cccc(C(F)(F)F)c3)cnc12	SIAE primary 18 (no result: HTRA1 inhibitor, PME-1 inh, Fam108B counter) | SIAE confirm inactive
O=c1c2ccccc2n(Cc2ccco2)n1[C@@H](Cc1ccccc1)Cn1cc(-c2ccc(-c3ccccc3)cc2)nn1	none (no result: HTRA1 inhibitor, TCR CD3 inh, PME-1 inh, Fam108B counter)
Cc1cc2oc(=O)cc(-c3ccccc3)c2c(C)c1-c1ccc(C#N)cc1	none (no result: PME-1 inh, Fam108B counter)
CC[C@H](C(=O)Nc1ccccc1N1CCCC1)c1ccccc1	none (no result: HTRA1 inhibitor, TCR CD3 inh, PME-1 inh, Fam108B counter)
Cc1ccc(S(=O)(=O)Cc2ccc(C(=O)NCc3cccs3)o2)cc1	SIAE primary 69 | SIAE confirm inactive
COc1ccc(CCNC(=O)CNCC(c2ccccc2)N(C)C)cc1OC (configuration not stated)	SIAE primary 19 | SIAE confirm inactive
CC(OC(=O)c1ccc(Cl)nc1)C(=O)NC1CCCC1 (configuration not stated)	SIAE primary 19 (no result: Fam108B counter) | SIAE confirm inactive
CCNC(=O)N(C)[C@H]1C[C@H]2c3[nH]c4c(-c5cccc(C)c5)cccc4c3CCN2C[C@H]1[C@H](C)O	none (no result: HTRA1 inhibitor, TCR CD3 inh, PME-1 inh, Fam108B counter)
N#CC1=C(N)Oc2cc(N)ccc2C1c1ccc(Cl)cc1 (configuration not stated)	none
C/C(=N\O)c1cc(Cl)cc(Cl)c1O	SIAE primary 25 | SIAE confirm 30
Nc1c(C(=O)Nc2ccccc2)sc2nc(-c3ccco3)ccc12	SIAE primary 30, PME-1 inh 56 | SIAE confirm inactive
O=C(O)C(C=C(Cl)Cl)N1CCOCC1 (configuration not stated)	none (no result: PME-1 inh, Fam108B counter)
O=C1c2ccccc2C(Nc2ccc3c(c2)OCO3)N1Cc1ccc2c(c1)OCO2 (configuration not stated)	none
N=c1c2c(ccn1CCCCc1ccccc1)Oc1ccc3ccccc3c1C2c1ccccc1 (configuration not stated)	none (no result: HTRA1 inhibitor, TCR CD3 inh, PME-1 inh, Fam108B counter)
COc1ccc(CNC(=O)O[C@H]2CC[C@@]34CCCN3C(=O)CCC[C@H]4C2)cc1	none (no result: HTRA1 inhibitor, TCR CD3 inh, PME-1 inh, Fam108B counter)
O=C(c1ccc2c3n(nc2c1)-c1ccccc1CO3)N1CCCCC1	SIAE primary 17 | SIAE confirm inactive
Cc1ccccc1N1CCN(S(=O)(=O)N(C)C)CC1	SIAE primary 21 | SIAE confirm inactive
COC(=O)C1=C(C)N(Cc2ccc(C(F)(F)F)cc2)C(=NCc2ccccc2)NC1c1cccc(C(F)(F)F)c1 (configuration not stated)	none (no result: HTRA1 inhibitor, PME-1 inh, Fam108B counter)

From PubChem BioAssay
